# Experimental data collected from several papers.
# Lines come from different studies, so protocols differ.
# HTR2B: 5-hydroxytryptamine receptor 2B (HTR2B, Homo sapiens, UniProt P41595)
# TOP2A: DNA topoisomerase 2-alpha (TOP2A, Homo sapiens, UniProt P11388)
# DHFR: Dihydrofolate reductase (DHFR, Homo sapiens, UniProt P00374)
# HTR2C: 5-hydroxytryptamine receptor 2C (HTR2C, Homo sapiens, UniProt P28335)
# FAAH: Fatty-acid amide hydrolase 1 (FAAH, Homo sapiens, UniProt O00519)
SMILES,target,assay,setting,IC50 [µM]
c1ccc(O[C@H]2CCN(Cc3ccc(-c4ccn[nH]4)o3)C2)cc1,HTR2B,"calcium signal, antagonist",,15.6
O=c1nc(SCc2cc(F)cc(C(F)(F)F)c2)nc(SCc2ccc3ccccc3n2)[nH]1,TOP2A,"enzyme activity, inhibitor",,18.6
CC(=O)Nc1ccc(Nc2nc(-c3sc(N)nc3C)cs2)cc1,"Lysyl oxidase homolog 1 (LOXL1, Homo sapiens, UniProt Q08397)","enzyme activity, inhibitor, fluorescence",with preincubation,> 10
Cc1cccc(OCCCC(=O)N2CCNCc3ccccc32)c1,HTR2B,"calcium signal, antagonist",,16.9
S=C(NCc1ccc(Cl)cc1)NN=Cc1ccc(N2CCCCC2)cc1,DHFR,"enzyme activity, inhibitor",,20.6
Cc1[nH]c2ccccc2c1C(=O)C(C)N1CCC(c2nccn2C)C1 (stereo not drawn),HTR2C,"calcium signal, antagonist",,2.61
O=C(Nc1ccc(-c2ccnc3ccccc23)cc1)C1CCN(S(=O)(=O)c2ccccc2Cl)CC1,FAAH,"enzyme activity, inhibitor, fluorescence",,0.0887
COc1ccccc1CC1CCN(CC(=O)c2cc(C)[nH]c2C)C1 (stereo not drawn),HTR2C,"calcium signal, antagonist",,23
CC1CCC(C(C)C)C(OC(=O)C=Cc2ccc(O)c(O)c2)C1 (stereo not drawn),DHFR,"enzyme activity, inhibitor, absorbance",,0.182
Cc1[nH]c2ccccc2c1SCCNC(=O)C1NCCC1C1CC1 (stereo not drawn),HTR2C,"calcium signal, antagonist",,38.2
Nc1nc(N)c(OCCCOc2ccccc2CCC(=O)O)c(-c2ccc(C(F)(F)F)cc2)n1,DHFR,"enzyme activity, inhibitor",,> 5
S=C(NN=Cc1ccc(N2CCCCC2)cc1)Nc1ccccc1,DHFR,"enzyme activity, inhibitor",,15.6
CN(C(=O)c1cn[nH]n1)C1CCN(CCc2cccc(Cl)c2Cl)C1 (stereo not drawn),HTR2B,"calcium signal, antagonist",,5.53
O=C(Nc1ccc(-c2cnc3ccccc3c2)cc1)C1CCN(S(=O)(=O)c2ccccc2Cl)CC1,FAAH,"enzyme activity, inhibitor, fluorescence",,0.016
O=[N+]([O-])c1ccc(NC(=S)NN=Cc2ccc(N3CCCCC3)cc2)cc1,DHFR,"enzyme activity, inhibitor",,16.2
O=c1nc(SCc2ccc(C(F)(F)F)cc2)nc(SCc2ccc3sccc3c2)[nH]1,TOP2A,"enzyme activity, inhibitor",,16.3
CC1CC2CN(C(C)C(=O)c3c[nH]c4ccccc34)CCN2C1 (stereo not drawn),HTR2B,"calcium signal, antagonist",,2.25
Cc1ccccc1NC(=O)C=Cc1ccc(O)c(O)c1,DHFR,"enzyme activity, inhibitor, absorbance",,1.1
O=c1nc(SCc2cc(F)cc(C(F)(F)F)c2)nc(SCc2cccc(C(F)(F)F)c2)[nH]1,TOP2A,"enzyme activity, inhibitor",,14.5
O=C(C=Cc1ccc(O)c(O)c1)OCc1ccccc1,DHFR,"enzyme activity, inhibitor, absorbance",,12.6
O=[N+]([O-])c1cccc(NC(=S)NN=Cc2ccc(N3CCCCC3)cc2)c1,DHFR,"enzyme activity, inhibitor",,13.7
Cc1[nH]c2ccccc2c1SCCNC(=O)CN1CCC(C)C1 (stereo not drawn),HTR2B,"calcium signal, antagonist",,3.68
Cc1cccc(C)c1NC(=S)NN=Cc1ccc(N2CCCCC2)cc1,DHFR,"enzyme activity, inhibitor",,18.3
O=C(Nc1ccc(-c2ccc3cccnc3c2)cc1)C1CCN(S(=O)(=O)c2ccccc2Cl)CC1,FAAH,"enzyme activity, inhibitor, fluorescence",,0.0105
Cc1ccc(CNC(=S)NN=Cc2ccc(N3CCCCC3)cc2)cc1,DHFR,"enzyme activity, inhibitor",,33.9
O=C(O)/C=C/c1ccc(O)c(O)c1,DHFR,"enzyme activity, inhibitor, absorbance",,105
S=C(NCc1ccccc1)NN=Cc1ccc(N2CCCCC2)cc1,DHFR,"enzyme activity, inhibitor",,31.3
O=C(Nc1ccc(-c2cccc3cccnc23)cc1)C1CCN(S(=O)(=O)c2ccccc2Cl)CC1,FAAH,"enzyme activity, inhibitor, fluorescence",,0.135
O=c1nc(SCc2cc(F)cc(C(F)(F)F)c2)nc(SCc2ccc3ncsc3c2)[nH]1,TOP2A,"enzyme activity, inhibitor",,36.3
Fc1ccc(NC(=S)NN=Cc2ccc(N3CCCCC3)cc2)cc1,DHFR,"enzyme activity, inhibitor",,24.6
